Experimental data: PubChem BioAssay AID602148 (NMMLSC, 2011)
Activity calls are given as the source filed them.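 Rule for the calls: active = a drop over time in fluorescent ligand binding to the VLA-4 integrin, graded weak or strong, level 1 or 2; inactive = no binding drop, level 0.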

Tested on: U937 deltaST FPR, LDV-FITC VLA-4 binding, flow cytometry
Assay: decrease of VLA-4 ligand affinity after FPR stimulation, mechanism study for Ras-related GTPase inhibitor project, U937 deltaST FPR cells, flow cytometry (AID 602148)
Conditions: at 50 µM; active compounds read high
Method in brief: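 System: deltaST-FPR-expressing U937 cells. Reagent: LDV-FITC VLA-4 ligand ~4 nM, sub-saturating, plus fMLFF 100 nM. Times: flow acquisition 1024 s at 37 °C, compounds after plateau. Measured by: flow cytometry, mean channel fluorescence of bound LDV-FITC. Read-out: LDV-FITC binding decline over time, graded none, weak, strong.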

VLA-4 affinity decrease level (0-2)	Compound
2	COc1cccc(C(=O)NC(=S)Nc2sc3c(c2C(=O)O)CC(C)(C)OC3)c1
0 (inactive)	Cc1ccc(C(=O)NC(=S)Nc2sc3c(c2C(=O)O)CC(C)(C)OC3)cc1
1	COc1ccc(C(=O)NC(=S)Nc2sc3c(c2C(=O)O)CC(C)(C)OC3)cc1
0 (inactive)	Cc1ccccc1C(=O)NC(=S)Nc1sc2c(c1C(=O)O)CC(C)(C)OC2
0 (inactive)	CC1(C)Cc2c(sc(NC(=S)NC(=O)c3ccc(F)cc3)c2C(=O)O)CO1
2	CC1(C)Cc2c(sc(NC(=S)NC(=O)c3cccc(Br)c3)c2C(=O)O)CO1
1	COc1ccccc1C(=O)NC(=S)Nc1sc2c(c1C(=O)O)CC(C)(C)OC2
0 (inactive)	Cc1cccc(C(=O)NC(=S)Nc2sc3c(c2C(=O)O)CC(C)(C)OC3)c1
1	CC1(C)Cc2c(sc(NC(=S)NC(=O)c3cccc(F)c3)c2C(=O)O)CO1
2	CC1(C)Cc2c(sc(NC(=S)NC(=O)c3ccc(Br)cc3)c2C(=O)O)CO1

More lines, now with the values behind:

Compound	VLA-4 affinity decrease level (0-2)
CC(C)(C)C1Cc2c(sc(NC(=S)NC(=O)c3ccccc3)c2C(=O)O)CO1 (stereo not drawn)	0 (inactive)
CC1(C)Cc2c(sc(NC(=S)NC(=O)c3ccco3)c2C(=O)O)CO1	0 (inactive)
CC1(C)Cc2c(sc(NC(=S)NC(=O)c3ccccc3Br)c2C(=O)O)CO1	2
O=C(NC(=S)Nc1sc2c(c1C(=O)O)CC1(CCCC1)OC2)c1ccccc1	0 (inactive)
CCC1(C)Cc2c(sc(NC(=S)NC(=O)c3ccccc3)c2C(=O)O)CO1 (stereo not drawn)	0 (inactive)
CC1(C)Cc2c(sc(NC(=S)NC(=O)C3CCCCC3)c2C(=O)O)CO1	1
CC1(C)Cc2c(sc(NC(=S)NC(=O)c3cccs3)c2C(=O)O)CO1	0 (inactive)
CC1(C)Cc2c(sc(NC(=S)NC(=O)c3ccccc3F)c2C(=O)O)CO1	0 (inactive)
